Reference: ChEMBL document CHEMBL1141480 (Bioorg Med Chem Lett, 2008)
Values after ≈ are worked out from the molar mass of the structure shown.

Experiments:
[1] = Half life in monkey; format: ADME, organism-based, Macaca mulatta; settings: rhesus monkey, in vivo
[2] = Clearance in monkey; format: ADME, organism-based, Macaca mulatta; settings: rhesus monkey, in vivo
Cathepsin K [3] = target: Cathepsin K (Homo sapiens, UniProt P43235); assay: Inhibition of humanized rabbit cathepsin K
Cathepsin K [4] = target: T1, Cathepsin K (Oryctolagus cuniculus, UniProt P43236); assay: Inhibition of rabbit cathepsin K
T1 sequence (P43236 whole entry): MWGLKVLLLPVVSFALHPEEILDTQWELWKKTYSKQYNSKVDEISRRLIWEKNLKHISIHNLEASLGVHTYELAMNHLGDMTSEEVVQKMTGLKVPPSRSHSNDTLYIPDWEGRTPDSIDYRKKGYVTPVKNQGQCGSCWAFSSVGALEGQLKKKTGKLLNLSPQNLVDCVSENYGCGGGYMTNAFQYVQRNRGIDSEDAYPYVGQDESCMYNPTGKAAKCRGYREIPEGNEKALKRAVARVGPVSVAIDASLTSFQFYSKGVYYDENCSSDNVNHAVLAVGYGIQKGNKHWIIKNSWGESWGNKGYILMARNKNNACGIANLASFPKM

Osteoclast = assay: Inhibition of bone resorption in rabbit osteoclast; settings: Oryctolagus cuniculus
Cathepsin B [5] = target: T2, Cathepsin B (Homo sapiens, UniProt P07858); assay: Inhibition of cathepsin B
In short: (§1)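 Purified human cathepsin enzymes, with assay conditions per an earlier report. Read-out is IC50; standard deviations were typically within 35% of the IC50.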

Procathepsin L [6] = target: T3, Procathepsin L (Homo sapiens, UniProt P07711); assay: Inhibition of cathepsin L; in short: as §1
T3 sequence (P07711 whole entry): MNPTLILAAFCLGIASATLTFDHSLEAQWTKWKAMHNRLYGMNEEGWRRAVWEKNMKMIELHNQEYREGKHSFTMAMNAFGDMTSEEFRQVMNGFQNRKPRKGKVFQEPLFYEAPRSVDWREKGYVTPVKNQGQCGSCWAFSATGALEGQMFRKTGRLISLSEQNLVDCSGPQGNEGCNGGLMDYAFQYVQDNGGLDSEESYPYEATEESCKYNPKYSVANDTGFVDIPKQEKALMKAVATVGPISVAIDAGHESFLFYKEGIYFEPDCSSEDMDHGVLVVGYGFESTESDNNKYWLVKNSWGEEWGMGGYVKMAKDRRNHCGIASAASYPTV

Cathepsin S [7] = target: T4, Cathepsin S (Homo sapiens, UniProt P25774); assay: Inhibition of cathepsin S; in short: as §1
T4 sequence (P25774 whole entry): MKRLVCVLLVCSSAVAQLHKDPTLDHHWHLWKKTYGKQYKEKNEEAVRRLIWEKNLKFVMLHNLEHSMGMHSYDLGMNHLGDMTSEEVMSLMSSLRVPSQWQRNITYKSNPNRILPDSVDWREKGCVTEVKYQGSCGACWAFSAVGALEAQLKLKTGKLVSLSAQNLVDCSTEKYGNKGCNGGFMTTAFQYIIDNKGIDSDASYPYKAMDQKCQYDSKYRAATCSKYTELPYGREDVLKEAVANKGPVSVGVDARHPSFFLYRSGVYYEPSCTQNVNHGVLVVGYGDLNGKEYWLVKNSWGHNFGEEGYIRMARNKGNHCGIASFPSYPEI

Cathepsin B [8] = target: T2, Cathepsin B; assay: Inhibition of cathepsin B in human HepG2 cells; format: cell-based
In short: (§2)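 Whole-cell enzyme occupancy assays run as previously described: human HepG2 cells for cathepsin B and L, and Ramos cells for cathepsin S. Read-out is IC50.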

Cathepsin S [9] = target: T4, Cathepsin S; assay: Inhibition of cathepsin S in human ramos cells; format: cell-based; in short: as §2
Fibroblast = assay: Accumulation of intracellular type I collagen in human dermal fibroblast upto 10 uM; format: functional
In short: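 Primary human dermal fibroblasts were grown in 3-D collagen gel, with inhibitors present for the final 3 days at concentrations up to 10 µM. Cells were freed from the gel with collagenase, fixed and permeabilized. Intracellular type I collagen was stained with an anti-type I collagen mAb plus a FITC-labelled secondary antibody and quantified by flow cytometry.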

Cathepsin F = target: T5, Cathepsin F (Homo sapiens, UniProt Q9UBX1); assay: Inhibition of cathepsin F; in short: as §1
T5 sequence (Q9UBX1 whole entry): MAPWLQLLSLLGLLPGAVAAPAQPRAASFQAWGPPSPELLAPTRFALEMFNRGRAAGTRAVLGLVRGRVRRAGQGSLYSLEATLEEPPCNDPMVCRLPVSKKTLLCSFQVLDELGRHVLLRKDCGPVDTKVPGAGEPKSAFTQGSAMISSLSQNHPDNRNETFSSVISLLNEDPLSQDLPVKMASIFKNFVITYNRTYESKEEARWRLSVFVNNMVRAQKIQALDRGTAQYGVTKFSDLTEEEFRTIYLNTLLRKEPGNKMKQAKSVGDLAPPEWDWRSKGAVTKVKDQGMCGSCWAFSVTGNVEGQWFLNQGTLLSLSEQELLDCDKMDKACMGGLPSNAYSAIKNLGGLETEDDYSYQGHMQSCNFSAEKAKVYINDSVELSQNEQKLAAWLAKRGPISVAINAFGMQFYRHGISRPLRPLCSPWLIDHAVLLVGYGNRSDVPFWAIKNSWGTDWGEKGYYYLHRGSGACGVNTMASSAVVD

Cathepsin L2 = target: T6, Cathepsin L2 (Homo sapiens, UniProt O60911); assay: Inhibition of cathepsin V; in short: as §1
T6 sequence (O60911 whole entry): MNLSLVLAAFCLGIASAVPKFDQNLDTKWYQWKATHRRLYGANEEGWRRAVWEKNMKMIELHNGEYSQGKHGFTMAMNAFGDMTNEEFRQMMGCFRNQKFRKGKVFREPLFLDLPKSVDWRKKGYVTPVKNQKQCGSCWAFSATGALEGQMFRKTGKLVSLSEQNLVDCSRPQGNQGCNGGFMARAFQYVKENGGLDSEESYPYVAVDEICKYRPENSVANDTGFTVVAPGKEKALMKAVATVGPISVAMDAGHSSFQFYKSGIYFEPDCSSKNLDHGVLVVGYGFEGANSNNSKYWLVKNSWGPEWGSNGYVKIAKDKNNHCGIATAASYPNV

Dipeptidyl peptidase 1 = Dipeptidyl peptidase 1 (Homo sapiens, UniProt P53634); assay: Inhibition of cathepsin C; in short: as §1
Dipeptidyl peptidase 1, sequence (P53634 25-134 limits assumed): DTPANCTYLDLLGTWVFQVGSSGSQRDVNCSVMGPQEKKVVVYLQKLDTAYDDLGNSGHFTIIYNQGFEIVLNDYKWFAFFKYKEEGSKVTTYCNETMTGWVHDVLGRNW
Dipeptidyl peptidase 1, sequence (P53634 231-394 limits assumed): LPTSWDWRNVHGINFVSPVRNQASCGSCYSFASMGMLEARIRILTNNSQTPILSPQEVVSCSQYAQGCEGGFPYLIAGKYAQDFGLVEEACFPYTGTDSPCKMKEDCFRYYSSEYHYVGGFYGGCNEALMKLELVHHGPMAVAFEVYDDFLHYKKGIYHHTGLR
Dipeptidyl peptidase 1, sequence (P53634 395-463 limits assumed): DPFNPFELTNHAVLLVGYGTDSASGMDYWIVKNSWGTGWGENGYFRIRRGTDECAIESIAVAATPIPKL

Pro-cathepsin H = target: T7, Pro-cathepsin H (Homo sapiens, UniProt P09668); assay: Inhibition of cathepsin H; in short: as §1
T7 sequence (P09668 whole entry): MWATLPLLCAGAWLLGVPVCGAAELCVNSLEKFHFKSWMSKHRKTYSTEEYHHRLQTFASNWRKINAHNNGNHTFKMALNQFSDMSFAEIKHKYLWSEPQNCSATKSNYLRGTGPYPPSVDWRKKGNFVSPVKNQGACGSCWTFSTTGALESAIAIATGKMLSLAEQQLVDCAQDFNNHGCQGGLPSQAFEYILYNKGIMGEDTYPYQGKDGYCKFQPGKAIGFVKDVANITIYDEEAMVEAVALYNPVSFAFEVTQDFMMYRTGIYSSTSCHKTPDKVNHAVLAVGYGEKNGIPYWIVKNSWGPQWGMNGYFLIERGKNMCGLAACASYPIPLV

Cathepsin Z = Cathepsin Z (Homo sapiens, UniProt Q9UBR2); assay: Inhibition of cathepsin Z
Cathepsin Z, sequence (Q9UBR2 whole entry): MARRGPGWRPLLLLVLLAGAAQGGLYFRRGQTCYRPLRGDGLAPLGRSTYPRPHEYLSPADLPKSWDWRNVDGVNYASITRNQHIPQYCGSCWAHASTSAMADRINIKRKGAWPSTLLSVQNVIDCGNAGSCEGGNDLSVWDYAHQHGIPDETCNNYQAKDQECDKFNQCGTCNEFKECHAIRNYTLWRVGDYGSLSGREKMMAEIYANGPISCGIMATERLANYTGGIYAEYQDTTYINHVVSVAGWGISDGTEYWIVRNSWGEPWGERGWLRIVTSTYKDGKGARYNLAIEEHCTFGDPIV

Cathepsin K [10] = target: T8, Cathepsin K (Homo sapiens, UniProt P43235); assay: Inhibition of human cathepsin K
T8 sequence (P43235 whole entry): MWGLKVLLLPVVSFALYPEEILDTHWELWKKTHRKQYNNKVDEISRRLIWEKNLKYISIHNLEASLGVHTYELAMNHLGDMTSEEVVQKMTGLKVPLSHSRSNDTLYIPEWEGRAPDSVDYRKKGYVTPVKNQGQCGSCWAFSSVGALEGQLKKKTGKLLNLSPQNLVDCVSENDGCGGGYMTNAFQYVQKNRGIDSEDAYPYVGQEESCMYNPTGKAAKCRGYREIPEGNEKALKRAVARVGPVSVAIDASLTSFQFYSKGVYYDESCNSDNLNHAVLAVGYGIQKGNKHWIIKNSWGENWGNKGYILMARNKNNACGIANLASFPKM

Procathepsin L [11] = target: T3, Procathepsin L; assay: Inhibition of cathepsin L in human HepG2 cells; format: cell-based
[12] = Metabolic stability in rhesus monkey hepatocyte at 20 uM after 2 hrs assessed as recovery of parent compound; format: ADME, cell-based, Macaca mulatta; settings: hepatocytes, read-out: Stability
[13] = Metabolic stability in human hepatocyte at 20 uM after 2 hrs assessed as recovery of parent compound; format: ADME, cell-based; settings: hepatocytes, read-out: Stability
[14] = Metabolic stability in dog hepatocyte at 20 uM after 2 hrs assessed as recovery of parent compound; format: ADME, cell-based, Canis lupus familiaris; settings: hepatocytes, read-out: Stability
[15] = Oral bioavailability in rat at 10 mg/kg; format: ADME, organism-based; settings: in vivo
[16] = Clearance in rat at 10 mg/kg, po; format: ADME, organism-based; parameters: dose 10 mg/kg, route oral; settings: in vivo
[17] = Half life in rat at 10 mg/kg, po; format: ADME, organism-based; parameters: dose 10 mg/kg, route oral; settings: in vivo
Rattus norvegicus = assay: Volume of distribution at steady state in rat at 10 mg/kg, po; format: ADME, organism-based; parameters: dose 10 mg/kg, route oral; settings: in vivo
[18] = Oral bioavailability in dog at 5 mg/kg; format: ADME, organism-based, Canis lupus familiaris; settings: in vivo
[19] = Clearance in dog at 5 mg/kg, po; format: ADME, organism-based, Canis lupus familiaris; parameters: dose 5 mg/kg, route oral; settings: in vivo
[20] = Half life in dog at 5 mg/kg, po; format: ADME, organism-based, Canis lupus familiaris; parameters: dose 5 mg/kg, route oral; settings: in vivo
Canis familiaris = assay: Volume of distribution at steady state in dog at 5 mg/kg, po; format: ADME, organism-based, Canis lupus familiaris; parameters: dose 5 mg/kg, route oral; settings: in vivo
[21] = Oral bioavailability in rhesus monkey at 5 mg/kg; format: ADME, organism-based, Macaca mulatta; settings: in vivo
[22] = Clearance in rhesus monkey at 5 mg/kg, po; format: ADME, organism-based, Macaca mulatta; parameters: dose 5 mg/kg, route oral; settings: in vivo
[23] = Half life in rhesus monkey at 5 mg/kg, po; format: ADME, organism-based, Macaca mulatta; parameters: dose 5 mg/kg, route oral; settings: in vivo
Rhesus monkey = assay: Volume of distribution at steady state in rhesus monkey at 5 mg/kg, po; format: ADME, organism-based, Macaca mulatta; parameters: dose 5 mg/kg, route oral; settings: in vivo
[24] = Inhibition of antigen presenting mouse B cells; format: functional, cell-based
Splenocyte = assay: Inhibition of MHC 2 invariant chain iip10 in mouse splenocytes; format: functional, cell-based

Work on `CC(C)C[C@H](N[C@@H](c1ccc(-c2ccc(S(C)(=O)=O)cc2)cc1)C(F)(F)F)C(=O)NCC#N` yielded a half-life [1] of 2 h, a clearance [2] of 7.5 mL/min/kg and an IC50 (Cathepsin K [3]) of 0.2 nM. It also gave an IC50 (Cathepsin K [4]) of 0.8 nM and an IC50 (Osteoclast) of 13 nM.
Work on `CC(C)C[C@H](N[C@@H](c1ccc(-c2ccc(S(C)(=O)=O)cc2)cc1)C(F)(F)F)C(=O)N[C@@H](C)C#N` yielded an IC50 (Cathepsin K [3]) of 1.2 nM, an IC50 (Cathepsin B [5]) of over 10000 nM and an IC50 (Procathepsin L [6]) of 3390 nM. The IC50 (Cathepsin S [7]) was 2240 nM.
Work on `CC(C)C[C@H](NC(=O)c1cc2ccccc2o1)C(=O)N[C@H]1CC[C@@H](C)N(S(=O)(=O)c2ccccn2)CC1=O` [RELACATIB] yielded an IC50 (Osteoclast) of 15 nM, an IC50 (Cathepsin B [8]) of 14 nM and an IC50 (Cathepsin S [9]) of 8 nM.
In the case of `CC(C)C[C@H](N[C@@H](c1ccc(-c2ccc(S(C)(=O)=O)cc2)cc1)C(F)(F)F)C(=O)NC(C#N)c1ccccc1` (mixture of isomers), the IC50 (Cathepsin K [3]) is reported as 0.6 nM, the IC50 (Cathepsin B [5]) is reported as 3450 nM and the IC50 (Procathepsin L [6]) is reported as 667 nM. It also gave an IC50 (Cathepsin S [7]) of 217 nM.
For `CC(C)C[C@H](N[C@@H](c1ccc(-c2ccc(S(C)(=O)=O)cc2)cc1)C(F)(F)F)C(=O)N[C@H](C#N)Cc1ccccc1`, the IC50 (Cathepsin K [3]) was 0.6 nM, the IC50 (Cathepsin B [5]) was 953 nM and the IC50 (Procathepsin L [6]) was 67 nM. The IC50 (Cathepsin S [7]) was 38 nM.
In the case of `CCCN1CCN(c2ccc(C(=O)NC3(C(=O)NCC#N)CCCCC3)cc2)CC1` [BALICATIB], the Activity (Fibroblast) is reported as 3.
Molecule `CC(C)C[C@H](N[C@@H](c1ccc(-c2ccc(S(C)(=O)=O)cc2)cc1)C(F)(F)F)C(=O)NC(C)(C)C#N` has an IC50 (Cathepsin K [3]) of 4 nM, an IC50 (Cathepsin B [5]) of over 10000 nM and an IC50 (Procathepsin L [6]) of over 10000 nM. The IC50 (Cathepsin S [7]) was 2490 nM.
Molecule `CC(C)C[C@H](N[C@@H](c1ccc(-c2ccc(S(C)(=O)=O)cc2)cc1)C(F)(F)F)C(=O)N[C@@H](C#N)Cc1ccccc1` has an IC50 (Cathepsin K [3]) of 5.1 nM, an IC50 (Cathepsin B [5]) of over 10000 nM and an IC50 (Procathepsin L [6]) of 2940 nM. It also gave an IC50 (Cathepsin S [7]) of 2830 nM.
Work on `CC(C)(F)C[C@H](N[C@@H](c1ccc(-c2ccc(S(C)(=O)=O)cc2)cc1)C(F)(F)F)C(=O)NC1(C#N)CC1` [ODANACATIB] yielded an IC50 (Cathepsin K [3]) of 0.2 nM, an IC50 (Cathepsin B [5]) of 1030 nM and an IC50 (Procathepsin L [6]) of 3000 nM. It also gave an IC50 (Cathepsin S [7]) of 60 nM, an IC50 (Cathepsin F) of 795 nM and an IC50 (Cathepsin L2) of 762 nM. The IC50 (Dipeptidyl peptidase 1) was over 10000 nM, the IC50 (Pro-cathepsin H) was over 10000 nM and the IC50 (Cathepsin Z) was over 10000 nM. The IC50 (Cathepsin K [10]) was 0.2 nM, the IC50 (Cathepsin K [4]) was 1 nM and the IC50 (Osteoclast) was 23 nM. The IC50 (Cathepsin B [8]) was 1050 nM, the IC50 (Procathepsin L [11]) was 4840 nM and the IC50 (Cathepsin S [9]) was 45 nM. It also gave a remaining at 2 h, 20 µM [12] of 98%, a remaining at 2 h, 20 µM [13] of over 99% and a remaining at 2 h, 20 µM [14] of over 99%. It also gave a bioavailability [15] of 8%, a CL/F [16] of 2 mL/min/kg and a half-life [17] of 6 h. For the same molecule, the Vdss (Rattus norvegicus) was 1.1 L/kg, the bioavailability [18] was 6% and the CL/F [19] was 0.13 mL/min/kg. For the same molecule, the half-life [20] was 57 h, the Vdss (Canis familiaris) was 0.6 L/kg and the bioavailability [21] was 7%. It also gave a CL/F [22] of 6.1 mL/min/kg, a half-life [23] of 18 h and a Vdss (Rhesus monkey) of 1.6 L/kg. It also gave an IC50 [24] of 1500 nM and an MIC (Splenocyte) of 1 µM (≈ 0.526 µg/mL).
